A selection: hits, their analogues and other compounds. The true share with any hit is near 1.4%.
A3G deaminase: APOBEC3G DNA deaminase inhibitors, primary screen, biochemical, fluorescence, single-stranded DNA substrate, uHTS | recombinant A3G, ssDNA deamination FAM/TAMRA fluorescence | inhibition, % at 20 µM | 330,000 tested, 0.28% active | AID 493012, 2011;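 active = inhibition of at least 40% at 20 µM, with no more than 30% in the related APOBEC3A deaminase screen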;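 also: plate controls were DMSO wells with A3G for no effect and wells lacking A3G enzyme for full effect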
hiPSC survival: enhancers of single-cell hiPSC survival, primary screen, ATPlite luminescence; 100% = ROCK inhibitor wells, 0% = DMSO; survival enhancement, % at 20 µM; AID 602274, 2012; 360,000 tested, 0.044% active; in the data active = survival enhancement above about 18%;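 also: cells exposed to compounds for 16 hours before the ATP read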
APOBEC3A inh: APOBEC3A ssDNA deaminase inhibitors, primary screen, selectivity assay for APOBEC3G inhibitor project, biochemical, FAM/TAMRA oligo cleavage fluorescence | DNA dC->dU-editing enzyme APOBEC-3A (Homo sapiens), P31941 | recombinant A3A, FAM/TAMRA ssDNA deamination fluorescence | inhibition, % at 20 µM | 330,000 tested, 0.41% active | AID 493011, 2011;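 active = at least 40% inhibition at 20 µM here, with at most 30% in a related deaminase screen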;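 also: plate controls were A3A with DMSO for no effect and wells lacking A3A enzyme for full effect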
HKDC1 inhibitor: HKDC1 hexokinase inhibitors, primary screen, biochemical, fluorescence, uHTS; recombinant HKDC1, G6PDH/diaphorase resazurin coupled fluorescence; 340,000 tested, 0.16% active; Q2TB90; inhibition, % at 20 µM;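 active = inhibition above about 35% when tested at 20 µM, limit read from the data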;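 also: plate controls were DMSO wells with enzyme for no effect and DMSO wells lacking enzyme for full effect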
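Test system: HK5 enzyme. Quantity: 5 µg/mL HK5 final. Reagent: glucose and ATP substrates. Schedule: 90 min reaction incubation at room temperature, dark. Technique: resazurin-to-resorufin fluorescence via G6PDH and diaphorase coupling, 525/613 nm. Control set: DMSO wells with and without enzyme mix.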
PfGluPho inh: PfG6PD enzyme inhibitors, primary screen, biochemical, fluorescence intensity, uHTS | PfGluPho enzyme, NADPH resazurin-diaphorase fluorescence | inhibition, % at 20 µM | 350,000 tested, 0.78% active | AID 504690, 2011;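 active = inhibition reaching at least a set limit at 20 µM in the primary screen, cut at about 59% in these data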;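 also: 0% = DMSO wells with substrate and 100% = DMSO wells lacking glucose-6-phosphate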
PfG6PD confirm: PfG6PD inhibitors, hit retest, confirmation, biochemical, fluorescence intensity, single concentration; inhibition, % at 20 µM; AID 504753, 2011; recombinant PfGluPho, NADPH-diaphorase-resazurin fluorescence; 2,400 tested, 34% active; shares compounds with PfGluPho inh;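 active = inhibition of at least 50% at 20 µM in any single replicate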;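 also: 0% = DMSO with substrate and 100% = DMSO lacking glucose-6-phosphate substrate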
Diaph ctr 10uM: diaphorase inhibitors and chemical oxidizers, confirmation, counter-screen for P. falciparum G6PD inhibitor project, biochemical, fluorescence intensity, 10 µM NADPH; diaphorase-coupled resazurin reduction, NADPH 10 uM; shares compounds with PfGluPho inh; inhibition, % at 20 µM; 820 tested, 39% active;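 active = average inhibition reaching 50% or more with the compound at 20 µM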;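 also: resorufin red fluorescence formed as diaphorase reduces resazurin using NADPH; 0% = DMSO with enzyme and 100% = DMSO without enzyme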
Diaphorase 30uM: diaphorase inhibitors and chemical oxidizers, confirmation, counter-screen for P. falciparum G6PD inhibitor project, biochemical, fluorescence intensity, 30 µM NADPH. shares compounds with PfGluPho inh. Diaphorase/resazurin coupled assay, resorufin fluorescence. inhibition, % at 20 µM. 820 tested, 29% active. AID 504863, 2011;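 active = inhibition averaging 50% or more, tested at 20 µM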;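 also: 0% = DMSO with enzyme and 100% = DMSO wells lacking diaphorase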
Starred values were filed as active, the others as inactive; nt = no result given.

SMILES	A3G deaminase	hiPSC survival	APOBEC3A inh	HKDC1 inhibitor	PfGluPho inh	PfG6PD confirm	others
CN(C)c1cccc2c1c(NC(=O)c1ccc(F)cc1)nn2C	2	1	-4	11	74*	57*	Diaph ctr 10uM=24;Diaphorase 30uM=26
COc1cccc(-c2nc(-c3ccccc3)c3ccc(Cl)cc3n2)c1	nt	-1	nt	nt	nt	nt
COc1cc(NCc2ccccc2)c2ncn(C(C)C)c2c1	-9	-4	-6	7	61*	56*	Diaph ctr 10uM=-3;Diaphorase 30uM=-10
Cc1cc(C)cc(NC(=S)N2CCC(NC(=O)c3ccccc3C)CC2)c1	-2	0	-3	10	-2	nt
c1cc(CNc2ccc3c(c2)OCO3)ccn1	13	-3	-1	23	61*	53*	Diaph ctr 10uM=15;Diaphorase 30uM=11
CC(C)C(c1nnnn1Cc1ccc(F)cc1)N1CCN(c2ccc(O)cc2)CC1 (stereo not drawn)	22	2	-4	-6	64*	19
Cc1ccc(C)c(NC(=O)CCc2nnc3ccc(NCc4ccco4)nn23)c1	-2	0	-1	-2	10	nt
COC(=O)c1ccc(-n2c(C)cc(C(=O)CCl)c2C)cc1	0	1	4	26	-4	nt
CCCCN1C(=O)C(NC(C)=O)c2cc(Br)ccc21 (stereo not drawn)	0	-1	-1	-3	0	nt
O=c1c2ccccc2sn1-c1ccc(Cl)cc1Cl	nt	-1	nt	nt	129*	109*	Diaph ctr 10uM=-4;Diaphorase 30uM=2
O=C(COC(=O)c1ccccc1C(=O)c1ccc(Cl)cc1)NCc1ccccc1	-5	1	0	-6	81*	45
Cc1ccc(S(=O)(=O)N(C)C[C@H]2Oc3ncc(-c4ccccc4)cc3C(=O)N([C@@H](C)CO)C[C@@H]2C)cc1	nt	-2	nt	nt	6	nt
Cc1ccc(N2CC(C(=O)OCC(=O)c3ccc([N+](=O)[O-])cc3)CC2=O)cc1 (stereo not drawn)	-11	0	-5	-2	60*	57*	Diaph ctr 10uM=-9;Diaphorase 30uM=-2
Cc1cc(Nc2ccc(Cl)cc2)nc(N)n1	-9	2	-6	-3	63*	44
CCOc1ccc(CCNC(=O)c2cc(C)nn2-c2ccccc2)cc1	-3	1	2	1	-10	nt
O=C(CCC1N=C2c3ccccc3N=C(SCC(=O)NCC3CCCO3)N2C1=O)NCc1ccc(F)cc1 (stereo not drawn)	-8	0	-6	8	-7	nt
Oc1ccc(NCc2ccccc2OCc2ccccc2F)cc1	6	-3	3	20	76*	42
Cc1ccc(-c2c(C(=O)N/N=C/c3cccc(Cl)c3)nnn2-c2nonc2N)cc1	-1	0	0	2	145*	110*	Diaph ctr 10uM=99*;Diaphorase 30uM=84*
CCc1cccc(NC(=O)COC(=O)c2c(C)nn(-c3ccccc3)c2C)c1	nt	-2	nt	nt	21	nt
Cc1cc(O)c(C(C)C)cc1N=Cc1ccccc1O	2	0	0	21	103*	46
CCOC(=O)c1ccccc1NC(=O)Cc1ccc(OC)c(S(=O)(=O)N2CCOCC2)c1	-3	-2	-1	-2	-25	nt
CC(C)Cn1c(N)c(C(=O)COC(=O)c2cc(-c3ccco3)nc3ccccc23)c(=O)n(C)c1=O	17	0	40	24	71*	4
COc1ccc(C(=O)c2c(C(F)(F)F)oc3c2C(=O)c2ccccc2C3=O)cc1OC	1	-2	1	20	80*	53*	Diaph ctr 10uM=44;Diaphorase 30uM=52*
O=C(c1ccccc1Cl)N(C(=O)c1ccccc1Cl)c1nccc(-c2cccs2)n1	-1	-3	0	8	110*	69*	Diaph ctr 10uM=73*;Diaphorase 30uM=65*
O=C(COC(=O)c1cc[n+]([O-])cc1)NCc1ccccc1Cl	-6	2	0	-8	-4	nt
SMILES	A3G deaminase	hiPSC survival	APOBEC3A inh	HKDC1 inhibitor	PfGluPho inh	PfG6PD confirm	others
CCN1C(=O)C(NC(C)=O)c2cc(Br)ccc21 (stereo not drawn)	0	0	-6	-5	-3	nt
COC(=O)c1c(NS(=O)(=O)c2ccccc2)csc1C	-5	1	-4	9	91*	78*	Diaph ctr 10uM=72*;Diaphorase 30uM=56*
Cc1ccc(S(=O)(=O)NNc2nc3ccccc3nc2C(F)(F)F)cc1	33	9	-4	0	65*	20
CC(=O)c1cccc(NC(=O)c2ccc(N(C)S(=O)(=O)c3ccc(C)cc3)cc2)c1	-7	0	-8	3	63*	12
Cc1ccc(Cl)cc1NC(=O)C1C2CCC(O2)C1C(=O)O (stereo not drawn)	-18	0	-4	-5	13	nt
Cc1cc(C)c(CN2CCN(C(=O)Cn3cnc4c(NCc5ccccc5)ncnc43)CC2)c(C)c1	1	0	3	-3	13	nt
C[C@H](CO)N1C[C@H](C)[C@@H](CN(C)S(=O)(=O)c2ccc(F)cc2)Oc2ccc(NS(=O)(=O)c3ccccc3)cc2C1=O	5	2	1	4	-13	nt
COc1cccc2c1C(=N)c1c(O)c3c(c(O)c1C2=O)CC(O)(C(C)=O)CC3OC1CC(N)C(O)C(C)O1 (stereo not drawn)	nt	-2	nt	10	60*	20
N#CC1=C2SCN(Cc3ccccc3)CN2C(=O)CC1c1ccccc1F (stereo not drawn)	-2	4	-3	13	61*	26
COc1cc(N)c2ncccc2c1Cl	nt	-1	nt	12	60*	73*	Diaph ctr 10uM=22;Diaphorase 30uM=23
c1ccc(-c2ccc(C3=Nn4c(Cn5nnc6ccccc65)nnc4SC3)cc2)cc1	28	-2	1	-8	72*	13
CCCCNC(=O)CCCCC(=O)N/N=C/c1cccc(Cl)c1	-6	4	-1	-8	65*	11
CSCCC(NC(=O)/C(=C/c1ccco1)NC(=O)c1ccco1)C(=O)O (stereo not drawn)	-3	0	0	-2	-1	nt
C(=N\Nc1nc(N2CCOCC2)nc(N2CCOCC2)n1)/c1ccco1	0	nt	14	nt	nt	nt
CCC1(c2ccccc2)CN(C)C1=O (stereo not drawn)	nt	2	nt	nt	1	nt
ON=C(CCc1ccccc1)CCc1ccccc1	nt	1	nt	-3	3	nt
CC1(OC(=O)CCc2ccccc2)C(=O)C=C2C=C(c3ccc(C#N)cc3)N(C3CCCC3)C=C2C1=O (stereo not drawn)	-13	-1	-7	19	61*	19
